High-throughput results as filed in PubChem BioAssay.
XBP1 UPR activ: activators of adaptive arm of unfolded protein response (XBP1). CHO-XBP1 luciferase reporter, IRE1-XBP1 UPR activation, luminescence; percent of tunicamycin response, DMSO as zero. activation, % at 20 µM. actives 0.33% (n = 330,000);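 active means versus positive control, 20 µM dose yields 30% or more activation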
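Material: CHO-XBP1 cells stably carrying IRE1-XBP1-driven luciferase reporter | Medium: F12 with 10% serum | Compound dosing: 20 µM single concentration, DMSO 1% | Incubation: Overnight seeding at 37 °C, 6 h compound treatment at 37 °C | Detection: Steady-Glo luminescence read | Read-out basis: % activation of reporter signal versus tunicamycin and DMSO controls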
CHOP UPR activ: activators of apoptotic arm of unfolded protein response (CHOP); CHO-CHOP luciferase reporter, UPR activation, luminescence; percent of tunicamycin response over DMSO baseline; activation, % at 10 µM; actives 0.34% (n = 330,000); AID 449763;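 active means at 10 µM dose, activation of 40% or more, normalized to positive control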
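Test system: CHO CHOP reporter cells. Input: 500 CHO-CHOP cells per well. Medium: F12 with 10% FBS. Technique: luciferase luminescence. Measure: percent activation relative to tunicamycin control. Dosing: 10 µM compound, 0.5% DMSO. Timing: 16-18 h cell attachment, then 6 h compound exposure, 37 °C.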
CHOP inh: inhibitors of CHOP induction in ER stress response. inhibition, % at 10 µM. AID 2732. CHO-K1 CHOP-promoter luciferase, tunicamycin-induced, 15-18 h. actives 3.8% (n = 220,000);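 active means compounds that reduced the stress-induced luciferase reporter signal by more than about 70% of percent inhibition, limit read from the data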
A1 inh: inhibitors of the anti-apoptotic protein A1, read as caspase activation | MEF A1-2A-BIM cells, Caspase-Glo 3/7 luminescence, 3 h; percent of clofoctol response, vehicle zero | caspase activation, % (concentration not given with the values) | actives 0.066% (n = 330,000) | AID 2462;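 active means over half of replicate activation scores above 10%, or exactly half above 10 with the replicate mean above 10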
CHOP inh conf: confirmation of CHOP induction inhibitors; shares compounds with CHOP inh; CHO-CHOP promoter luciferase reporter, tunicamycin-induced, luminescence; inhibition, % at 10 µM; actives 45% (n = 2,100); AID 504437;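 active means mean of three repeat readings of reporter signal inhibition above a set limit, cut at about 70% in these data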
A number is an active result. The entries come from a sample that favours hits as a whole.

How did Cc1ccc(S(=O)(=O)Nc2ccc(Cl)cc2)cc1NC(=O)c1cc2c(s1)CCCC2 do in these assays?
XBP1 UPR activ: inactive; CHOP UPR activ: inactive; CHOP inh: 103.5; A1 inh: inactive; CHOP inh conf: inactive

How did CCSc1nnc(NC(=O)NC(C)(C(F)(F)F)C(F)(F)F)s1 do in these assays?
XBP1 UPR activ: inactive; CHOP UPR activ: inactive; CHOP inh: inactive; A1 inh: inactive

What do the screens show for `COC(=O)CCS(=O)(=O)c1nc(-c2ccccc2)cc(C(F)(F)F)n1`?
XBP1 UPR activ: inactive; CHOP UPR activ: inactive; CHOP inh: 106.4; A1 inh: inactive; CHOP inh conf: inactive

How did CC1=C(CO)C(=O)OC([C@@H](C)C2CC[C@H]3C4C[C@H]5O[C@]56[C@@H](O)C=CC(=O)[C@]6(C)C4CC[C@]23C)C1 (stereo not given in full) do in these assays?
CHOP inh: 107; A1 inh: inactive; CHOP inh conf: 106

How did O=C(Nc1nc2ccccc2s1)C1CC(=O)N(c2ccc(Cl)cc2)C1 (stereo not given) do in these assays?
XBP1 UPR activ: inactive; CHOP UPR activ: inactive; CHOP inh: 105; A1 inh: inactive; CHOP inh conf: inactive

Results for COc1ccc2c(c1)C=C(CN1CCC(CO)(CCc3ccccc3)CC1)CO2 ?
XBP1 UPR activ: inactive; CHOP UPR activ: inactive; CHOP inh: inactive; A1 inh: inactive

How did CCCCCCn1c(SCCC)nc2c1c(=O)[nH]c(=O)n2C do in these assays?
XBP1 UPR activ: inactive; CHOP UPR activ: inactive; CHOP inh: 99; A1 inh: inactive; CHOP inh conf: 81

Results for Nc1c(S(=O)(=O)c2ccccc2)c2nc3ccccc3nc2n1/N=C/c1cccc(O)c1 ?
XBP1 UPR activ: inactive; CHOP UPR activ: inactive; CHOP inh: 103; A1 inh: inactive; CHOP inh conf: 72

How did CCc1cccc(C)c1NC(=O)CSc1nc(-c2ccccc2F)nc2nc[nH]c12 do in these assays?
XBP1 UPR activ: inactive; CHOP UPR activ: inactive; CHOP inh: 108; A1 inh: inactive; CHOP inh conf: inactive

How did O=S(=O)(NC1CC1)c1ccc(S(=O)(=O)N2CCCC3(CCCCC3)C2)cc1 do in these assays?
XBP1 UPR activ: inactive; CHOP UPR activ: inactive; CHOP inh: 97; A1 inh: inactive; CHOP inh conf: 98

How did NC(=O)c1cccn1Cc1ccccc1Cl do in these assays?
XBP1 UPR activ: inactive; CHOP UPR activ: inactive; CHOP inh: inactive; A1 inh: inconclusive

How did O=C1C(Cl)=C(N2CCCCC2)C(=O)C(Cl)=C1c1cnc(N2CCCCC2)s1 do in these assays?
XBP1 UPR activ: inactive; CHOP UPR activ: 128; CHOP inh conf: 95

What do the screens show for `CCCC(=O)Nc1cccc(-c2nc3cc(C)c(C)cc3o2)c1`?
XBP1 UPR activ: inactive; CHOP UPR activ: inactive; CHOP inh: 105; A1 inh: inactive; CHOP inh conf: inactive

How did CCOC(=O)[C@@H]1[C@H]2COc3ccc(Br)cc3[C@H]2N2C(=O)N(c3ccc(C(F)(F)F)cc3)C(=O)[C@]12C do in these assays?
XBP1 UPR activ: inactive; CHOP UPR activ: inactive; A1 inh: inactive

What do the screens show for `COc1cc(C(=O)Nc2cccc(-c3nc4cc(C)ccc4o3)c2C)cc(OC)c1OC`?
XBP1 UPR activ: inactive; CHOP UPR activ: inactive; CHOP inh: 108; A1 inh: inactive; CHOP inh conf: inactive

Results for CCn1c(O)c(/C=C2\C=NN=C2c2ccccc2)sc1=S ?
XBP1 UPR activ: inactive; CHOP UPR activ: inactive; CHOP inh: 98; A1 inh: inactive; CHOP inh conf: inactive

What do the screens show for `Cc1ccc(Nc2nc(Cl)c(C=O)s2)cc1Cl`?
XBP1 UPR activ: inactive; CHOP UPR activ: inactive; CHOP inh: 96; A1 inh: inactive; CHOP inh conf: inactive

Results for Cc1ccc(C(=O)Nc2cnc3ccccc3c2)cc1 ?
XBP1 UPR activ: inactive; CHOP UPR activ: inactive; CHOP inh: 98; A1 inh: inactive; CHOP inh conf: 117

Results for Cc1ccc(C2=NN(S(=O)(=O)c3ccccc3)C(c3ccccc3O)C2)cc1 (stereo not given) ?
CHOP inh: 106; CHOP inh conf: inactive

What do the screens show for `CSc1ccc(C(=O)C2CCCN(C(=O)c3nonc3C)C2)cc1` (stereo not given)?
XBP1 UPR activ: inactive; CHOP UPR activ: inactive; A1 inh: inactive

How did CS(=O)(=O)c1cccc(C(=O)OCC(=O)NC(=O)Nc2ccccc2F)c1 do in these assays?
XBP1 UPR activ: inactive; CHOP UPR activ: inactive; A1 inh: inactive

What do the screens show for `COc1ccc(C)cc1N1C(=N)/C(=C2/Nc3ccccc3S2)C(c2ccccc2)C1=O` (stereo not given)?
CHOP inh: 98.4; A1 inh: inactive; CHOP inh conf: inactive
